CHO parental Ca – signal in parental CHO cells, OX1R antagonist counter-screen; parental CHO-K1, ATP-induced calcium, Fluo-8 fluorescence; inhibition, % at 5.6 µM; actives 0.63% (n = 330,000);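 active means inhibition above that plate's mean sample inhibition plus 3 SD, cut at about 26% in these data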
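material = parental CHO cells | also added = ATP as calcium-mobilizing challenge | dosing = single point at 5.6 µM | detection = intracellular calcium via Fluo-8 no-wash fluorescent dye | read-out = % inhibition | benchmarks = low control ATP plus DMSO, high control DMSO only | repeats = one well per compound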
OX1R antag-1 – antagonists of human orexin 1 receptor | O43613 | CHO/OX1R cells, Fluo-8 calcium fluorescence, orexin A | inhibition, % at 5 µM | actives 0.43% (n = 330,000) | AID 434989;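 active means inhibition above its plate's threshold, mean inhibition of all tested compounds on the plate plus 3 SD, cut at about 37% in these data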
Target sequence (O43613 whole entry, looked up): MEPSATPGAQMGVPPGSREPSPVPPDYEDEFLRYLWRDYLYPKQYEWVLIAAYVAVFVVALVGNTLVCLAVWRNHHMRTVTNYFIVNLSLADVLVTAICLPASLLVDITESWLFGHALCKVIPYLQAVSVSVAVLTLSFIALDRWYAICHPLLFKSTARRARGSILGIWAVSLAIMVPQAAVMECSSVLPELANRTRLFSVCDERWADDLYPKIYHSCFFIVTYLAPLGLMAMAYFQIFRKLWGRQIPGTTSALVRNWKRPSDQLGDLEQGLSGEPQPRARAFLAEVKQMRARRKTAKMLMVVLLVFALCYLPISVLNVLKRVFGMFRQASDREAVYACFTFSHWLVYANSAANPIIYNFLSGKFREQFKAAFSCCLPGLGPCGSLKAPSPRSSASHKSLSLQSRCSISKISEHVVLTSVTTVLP
GalR3 antag – blocks the human galanin receptor 3 | HEK293 GalR3-CNG cAMP membrane potential fluorescence; galR3 body fused to GalR1 C-terminus | inhibition, % at 3 µM | actives 0.44% (n = 360,000);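 active means inhibition above the screen-wide average plus 3 SD, cut at about 13% in these data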;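 further: forskolin and galanin both at EC90 stimulate the cells; cAMP rise reported by CNG channel membrane potential dye signal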
TAAR1 antag – human TAAR1 antagonism. actives 1.5% (n = 360,000). Q96RJ0. inhibition, % at 3 µM. CHO RD-HGA16 TAAR1, Fluo-8 calcium fluorescence, antagonist. AID 624466;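 active means inhibition above a per-plate cutoff, the mean inhibition of test compounds on that plate plus 3 SD, cut at about 49% in these data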
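Test system – hTAAR1-expressing CHO RD-HGA16 cells, Gα16-coupled · Also added – β-PEA at EC80 concentration, post-compound challenge · Compound – 3 µM, single point · Incubation – dye loading 75 min at 37 °C, then 30 min room temperature · Measured by – Fluo-8 intracellular calcium dye fluorescence, real-time kinetic reads · Benchmarks – vehicle and agonist controls · Replicates – singlicate, one well per test compound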
TAAR1 ag – agonists of human TAAR1; AID 624467; actives 0.99% (n = 360,000); activation, % at 3 µM; CHO RD-HGA16 TAAR1, Fluo-8 calcium fluorescence; vehicle wells 0%, saturating PEA agonist 100%;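 active means activation above the mean activation of all test compounds in the run plus 3 SD, cut at about 38% in these data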
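Test system: RD-HGA16 (CHO) cells co-expressing Gα16 and hTAAR1; dosing: one-point dosing at 3 µM (nominal); timing: 17-24 h seeding, 75 min 37 °C dye, 30 min RT; signal: kinetic Fluo-8 calcium fluorescence; read-out basis: % activation relative to PEA EC100 response; controls: DMSO and PEA EC100; replicates: n 1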
OX1R antag-2 – antagonists of human orexin 1 receptor (OX1R). OX1R-expressing cells, FRET antagonist read-out. inhibition, % at 6.6 µM. actives 1.8% (n = 330,000). AID 485270; in the data active means inhibition mostly above about 38%, no sharp cut-off; inactive means mostly below about 40%
Large screens that a line does not name were inactive. This is a sample that favours compounds with a hit; in the whole collection about 4.2% have one here.

Cc1cc(N2CCCCC2C)nc(-c2ccccc2O)n1 (stereo unspecified)	none
Cc1cc(-c2ccccc2)c2c(=O)n(-c3ccccc3)[nH]c2n1	none
O=C(CSc1ccc2ccccc2c1)NC1CCCc2ccccc21 (stereo unspecified)	OX1R antag-2 71
Cc1ccc(NC(=O)CCN2CCN(C/C=C/c3ccccc3)CC2)cc1	none
O=C(O)c1cc(-c2ccccc2Cl)n(-c2cccc(Cl)c2)n1	OX1R antag-2 37.3
O=C(N/N=C/c1c[nH]c2ccccc12)c1ccn(Cc2ccc(Cl)cc2Cl)n1	none
CCC(=O)N(CCO)Cc1cc2ccc(C)c(C)c2[nH]c1=O	none
CC1(C)OC(=O)C2=C(C[C@@H](C3CCCCC3)O[C@H]2c2ccccc2)O1	none (no result: CHO parental Ca, OX1R antag-1, OX1R antag-2)
O=C(COc1ccccc1-c1ccccc1)Nc1ccc(S(=O)(=O)NCc2ccco2)cc1	TAAR1 antag 60.8, OX1R antag-2 47.5
COc1ccc(C(=O)NNC(=O)c2ccncc2)cc1[N+](=O)[O-]	none
COCC(=O)O[C@]1(CCN(C)CCCc2nc3ccccc3[nH]2)CCc2cc(F)ccc2[C@@H]1C(C)C	TAAR1 ag 40.9 (no result: GalR3 antag)
O=C(NCc1nc(-c2ccc(C(F)(F)F)cc2)no1)Nc1ccc(F)cc1F	none
CCOc1ccc(S(=O)(=O)Nc2cccc(C(=O)NCC(c3ccco3)N(C)C)c2)cc1 (stereo unspecified)	none
Cc1ccc(C(=O)Nc2ncc([N+](=O)[O-])s2)cc1	OX1R antag-2 54
C[C@H]1CC[C@H]2C(=O)N3[C@H](c4ccccc4Br)[C@@H](C)CC[C@H]3C(=O)N2[C@@H]1c1ccccc1Br	OX1R antag-2 75 (no result: GalR3 antag, TAAR1 antag, TAAR1 ag)
CC(NC(=O)c1ccc(C(C)(C)C)cc1)C(=O)O (stereo unspecified)	none
O=C(Nc1nnc(CSCc2ccccc2F)s1)c1cccc([N+](=O)[O-])c1	OX1R antag-2 43
Cc1cccc2c(N=NC(=O)c3ccc(NS(=O)(=O)c4cccs4)cc3)c(O)[nH]c12	TAAR1 antag 56.2, OX1R antag-2 39.6
O=C(Nc1ccc(Cc2ccncc2)cc1)c1ccc(Cl)c([N+](=O)[O-])c1	CHO parental Ca 83, OX1R antag-1 77, TAAR1 antag 74, OX1R antag-2 128
Cc1cnc(NC(=O)c2ccc3c(c2)OCCO3)s1	none
O=C(Nc1ccc(Cl)c(Cl)c1)c1ccc(Cl)c(Cl)c1	CHO parental Ca 59, OX1R antag-1 40, OX1R antag-2 92
O=C(CNC(=O)c1cc(Cl)cc([N+](=O)[O-])c1)NC1CC1	OX1R antag-2 48
Cc1onc(-c2ccccc2)c1CNC(=O)Nc1cccc(Cl)c1	none
O=C1COc2ccc(S(=O)(=O)CCC(=O)N3CCN(c4cccc(Cl)c4)CC3)cc2N1	none
COc1ccc(N)c2c1C(=O)c1ccccc1C2=O	OX1R antag-2 70.2
Oc1ccc2ccccc2c1/C=N/Nc1ccccc1	none
O=C(CSc1nc2ccccc2c(=O)n1NC(=O)Cc1ccccc1)NCc1ccccc1Cl	OX1R antag-2 53
Cn1c(O)c(N=NC(=O)CNC(=O)/C=C/c2ccccc2)c2ccccc21	none
O=C(NCCS(=O)(=O)N1CCN(c2ccccc2)CC1)C12CC3CC(CC(C3)C1)C2	none (no result: CHO parental Ca, OX1R antag-1, OX1R antag-2)
O=C(Nc1ccc(Nc2ccccc2)cc1)c1ccc(Cl)c([N+](=O)[O-])c1	TAAR1 antag 51
O=C(NCc1ccco1)c1nc2nc(-c3cccs3)cc(C(F)(F)F)n2n1	OX1R antag-2 70.5
COc1cc(Cl)c(CN2CCC(CO)(CCOc3ccccc3)CC2)cc1OC	none
O=C(O)/C=C/c1cn(-c2ccccc2)nc1-c1ccccc1	none
CCc1ccc(NC(=O)Nc2ccc3c(c2)N(C)C(=O)CS3)cc1	TAAR1 antag 49
CCOC(=O)C1=C(C)NC(C)=C(C(=O)OCC)C1C(=O)OCC(=O)NCc1ccccc1OC	OX1R antag-2 45
CCC(C)c1ccc(NC(=O)c2cccs2)cc1 (stereo unspecified)	OX1R antag-2 40
C=CC[C@@H](CC(=O)OC(C)(C)C)C(=O)OC[C@@H]1CCCN1C(=O)[C@@H](CC=C)CC(=O)N(CCO)Cc1ccccc1	none

Bioassay records as filed in PubChem BioAssay.
